From ChEMBL document CHEMBL4270612, “Discovery of dual GyrB/ParE inhibitors active against Gram-negative bacteria” (Eur J Med Chem, 2018)
In brackets after ≈: the same amount, converted by molar mass.

Assays:
Pseudomonas aeruginosa [1] = assay: Antibacterial activity against Pseudomonas aeruginosa PAO1 after 24 hrs by broth microdilution method; format: functional; settings: PAO1, 24 h
In short: (§1)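 Broth microdilution per CLSI. Bacterial suspension adjusted to 1×10^6 CFU/mL in cation-adjusted Mueller–Hinton broth and mixed 1:1 with 2-fold serial compound dilutions. Final DMSO 2.5% v/v. Plates incubated at 35 °C with shaking at 140 rpm for 24 h.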

Escherichia coli [2] = assay: Antibacterial activity against Escherichia coli after 24 hrs by broth microdilution method; format: functional; in short: as §1
[3] = Dissociation constant, pKa of compound by pH metric method; format: physicochemical
In short: (§2)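 Potentiometric (pH-metric) titration on an automated titrator, Gold Standard pH metric assay, run in triplicate.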

DNA gyrase subunit B = DNA gyrase subunit B (Escherichia coli, UniProt P0AES6); assay: Inhibition of Escherichia coli GyrB (1 to 220 residues) expressed in Escherichia coli BL21(DE3)
Pseudomonas aeruginosa [4] = assay: Antibacterial activity against Pseudomonas aeruginosa harboring MexABCDXY deletion mutant after 24 hrs by broth microdilution method; format: functional
In short: (§3)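 Broth microdilution per CLSI. Bacterial suspensions adjusted to 1×10^6 CFU/mL in cation-adjusted Mueller–Hinton broth, mixed 1:1 with 2-fold serial compound dilutions (final DMSO 2.5% v/v). Incubation 35 °C, 140 rpm, 24 h.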

[5] = biological target: DNA topoisomerase 4 subunit B (Escherichia coli K-12, UniProt P20083); assay: Inhibition of Escherichia coli ParE
[6] = Growth inhibition of human A549 cells; format: cell-based
Escherichia coli [7] = assay: Antibacterial activity against tolC deficient Escherichia coli after 24 hrs by broth microdilution method; format: functional
In short: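 Broth microdilution per CLSI guidelines. Inoculum adjusted to 1×10^6 CFU/mL in cation-adjusted Mueller–Hinton broth, added 1:1 to 2-fold serial compound dilutions; final DMSO 2.5% v/v. Plates incubated 35 °C, 140 rpm, 24 h.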

[8] = Dissociation constant, basic pKa of compound by pH metric method; format: physicochemical; in short: as §2
[9] = Dissociation constant, acidic pKa of compound by pH metric method; format: physicochemical; in short: as §2
Acinetobacter baumannii = assay: Antibacterial activity against Acinetobacter baumannii ARC3495 after 24 hrs by broth microdilution method; format: functional; settings: ARC3495, 24 h; in short: as §1
Haemophilus influenzae = assay: Antibacterial activity against Haemophilus influenzae ATCC 49247 after 24 hrs by broth microdilution method; format: functional; settings: ATCC 49247, 24 h; in short: as §1
Streptococcus pyogenes = assay: Antibacterial activity against Streptococcus pyogenes ARC838 after 24 hrs by broth microdilution method; format: functional; settings: ARC838, 24 h
In short: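 Broth microdilution per CLSI. Bacterial suspension adjusted to 1×10^6 CFU/mL in cation-adjusted Mueller–Hinton broth and mixed 1:1 with 2-fold serial compound dilutions. Plates incubated at 35 °C with shaking at 140 rpm for 24 h.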

Klebsiella pneumoniae = assay: Antibacterial activity against Klebsiella pneumoniae ARC1865 after 24 hrs by broth microdilution method; format: functional; settings: ARC1865, 24 h; in short: as §1
Staphylococcus aureus [10] = assay: Antibacterial activity against methicillin-resistant Staphylococcus aureus USA100 after 24 hrs by broth microdilution method; format: functional; settings: USA100, 24 h; in short: as §3
Enterobacter cloacae = assay: Antibacterial activity against Enterobacter cloacae ARC3528 after 24 hrs by broth microdilution method; format: functional; settings: ARC3528, 24 h; in short: as §1
Staphylococcus aureus [11] = assay: Antibacterial activity against methicillin-resistant Staphylococcus aureus FQ-R after 24 hrs by broth microdilution method; format: functional; in short: as §3
Candida albicans = assay: Antifungal activity against Candida albicans ATCC 90028 after 24 hrs by broth microdilution method; format: functional; settings: ATCC 90028, 24 h

DNA topoisomerase 4 subunit B, sequence (P20083 whole entry): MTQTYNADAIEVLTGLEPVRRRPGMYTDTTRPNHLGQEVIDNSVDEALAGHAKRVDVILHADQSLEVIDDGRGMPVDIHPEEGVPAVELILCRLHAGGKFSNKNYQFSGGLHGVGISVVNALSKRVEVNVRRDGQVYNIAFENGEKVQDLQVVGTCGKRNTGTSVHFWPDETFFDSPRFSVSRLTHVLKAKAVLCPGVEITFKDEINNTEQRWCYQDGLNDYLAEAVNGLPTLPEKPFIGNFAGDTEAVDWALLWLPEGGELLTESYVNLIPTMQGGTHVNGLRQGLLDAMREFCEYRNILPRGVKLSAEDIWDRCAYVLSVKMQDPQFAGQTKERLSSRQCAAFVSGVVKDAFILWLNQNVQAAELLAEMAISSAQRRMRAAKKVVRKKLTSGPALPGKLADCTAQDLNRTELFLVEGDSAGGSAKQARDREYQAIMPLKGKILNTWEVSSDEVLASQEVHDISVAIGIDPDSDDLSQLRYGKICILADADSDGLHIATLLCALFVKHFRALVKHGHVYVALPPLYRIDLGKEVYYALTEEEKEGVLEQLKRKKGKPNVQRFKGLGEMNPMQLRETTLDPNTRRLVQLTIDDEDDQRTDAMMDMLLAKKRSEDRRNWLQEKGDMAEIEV

Row | Structure (SMILES) | MIC (Pseudomonas aeruginosa [1]) | MIC (Escherichia coli [2]) | pKa [3] | IC50 (DNA gyrase subunit B) | MIC (Pseudomonas aeruginosa [4]) | IC50 [5] | GI50 [6] | MIC (Escherichia coli [7]) | pKa [8] | pKa [9] | MIC (Acinetobacter baumannii) | MIC (Haemophilus influenzae) | MIC (Streptococcus pyogenes) | MIC (Klebsiella pneumoniae) | MIC (Staphylococcus aureus [10]) | MIC (Enterobacter cloacae) | MIC (Staphylococcus aureus [11]) | MIC (Candida albicans)
1 | CCNC(=O)Nc1cc(-c2nc(C(F)(F)F)cs2)c(-c2cc3ncccc3nc2N2[C@@H]3CC[C@H]2C[C@@H](N)C3)cn1 | 35.5 µg/mL (≈ 62.5 µM) | 4.54 µg/mL (≈ 7.98 µM) | 9.2 | 0.003 µM | 0.56 µg/mL (≈ 0.985 µM) | 0.024 µM | > 40 µM | 0.56 µg/mL (≈ 0.985 µM) | – | – | – | – | – | – | – | – | – | –
2 | CCNC(=O)Nc1cc(-c2nc(C(F)(F)F)cs2)c(-c2cc3ncccc3nc2N2CC3CCC2CN3)cn1 (stereo not drawn) | > 60 µg/mL | 8.87 µg/mL (≈ 16 µM) | 9.2 | 0.008 µM | 0.55 µg/mL (≈ 0.992 µM) | 0.021 µM | – | 1.1 µg/mL (≈ 1.98 µM) | – | – | – | – | – | – | – | – | – | –
3 | CCNC(=O)Nc1cc(-c2nc(C(F)(F)F)cs2)c(-c2cc3ncccc3nc2N2CC3CCCC(C2)N3)cn1 | > 60 µg/mL | 9.09 µg/mL (≈ 16 µM) | 9.2 | 0.014 µM | 0.55 µg/mL (≈ 0.967 µM) | 0.025 µM | > 50 µM | 0.28 µg/mL (≈ 0.492 µM) | – | – | – | – | – | – | – | – | – | –
4 | CCNC(=O)Nc1cc(-c2nc(C(F)(F)F)cs2)c(-c2cc(C(=O)O)ccc2N2C3CCC2CN(C)C3)cn1 | 9 µg/mL (≈ 16.1 µM) | 9 µg/mL (≈ 16.1 µM) | – | 0.009 µM | 4.46 µg/mL (≈ 7.96 µM) | 0.01 µM | > 25 µM | 1.12 µg/mL (≈ 2 µM) | 8.2 | 4.4 | – | – | – | – | – | – | – | –
5 | CCNC(=O)Nc1cc(-c2nc(C(F)(F)F)cs2)c(-c2cc3ncccc3nc2N2CCN(C)CC2)cn1 | > 100 µg/mL | 16.8 µg/mL (≈ 31 µM) | 7.4 | 0.003 µM | 1.08 µg/mL (≈ 1.99 µM) | 0.4 µM | > 50 µM | 1.08 µg/mL (≈ 1.99 µM) | – | – | – | – | – | – | – | – | – | –
6 | CC(=O)NC[C@H]1CN(c2ccc(N3CCOCC3)c(F)c2)C(=O)O1 [LINEZOLID] | – | – | – | – | – | – | – | – | – | – | > 64 µg/mL | 4 µg/mL (≈ 11.9 µM) | 0.5 µg/mL (≈ 1.48 µM) | > 64 µg/mL | 1 µg/mL (≈ 2.96 µM) | > 64 µg/mL | 0.5 µg/mL (≈ 1.48 µM) | > 64 µg/mL
7 | CCNC(=O)Nc1cc(-c2nc(C(F)(F)F)cs2)c(-c2cc3ncccc3nc2N2C3CC2CN(C)C3)cn1 | > 60 µg/mL | 17.2 µg/mL (≈ 31 µM) | 7.6 | 0.005 µM | 1.1 µg/mL (≈ 1.98 µM) | 0.2 µM | > 50 µM | 2.21 µg/mL (≈ 3.98 µM) | – | – | – | – | – | – | – | – | – | –
8 | CCNC(=O)Nc1cc(-c2nc(C(F)(F)F)cs2)c(-c2cc(C(=O)O)cnc2N2C3CCC2CN(C)C3)cn1 | 9 µg/mL (≈ 16 µM) | 9 µg/mL (≈ 16 µM) | – | 0.006 µM | 4.48 µg/mL (≈ 7.98 µM) | 0.008 µM | > 50 µM | 1.12 µg/mL (≈ 1.99 µM) | 7.4 | 3.5 | – | – | – | – | – | – | – | –
9 | CCNC(=O)Nc1cc(-c2nc(C(F)(F)F)cs2)c(-c2cc(-c3n[nH]c(=O)o3)cnc2N2[C@@H]3CC[C@H]2C[C@@H](N)C3)cn1 | > 50 µg/mL | > 50 µg/mL | – | 0.004 µM | 0.6 µg/mL (≈ 0.997 µM) | 0.012 µM | – | 4.8 µg/mL (≈ 7.98 µM) | 9.5 | 6.8 | – | – | – | – | – | – | – | –
